# Screening data deposited in PubChem BioAssay by Johns Hopkins Ion Channel Center.
# Sampled rows, rich in hits. Any-hit rate of the full collection: about 2.3%.
# TRPC6 inh – blocks the mouse TRPC6 cation channel | Q61143 | HEK293-TRPC6, membrane potential dye, ACh-evoked depolarization; hits give low values | B-score at 10 µM | actives 1.1% (n = 310,000) | AID 2553;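 active = B-score under library mean minus 3 SD, initial fluorescence not abnormally high, positive integrated signal ratio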;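 also: B-score derived from integrated fluorescence ratio over the kinetic read; more negative B-score means stronger inhibition of depolarization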
# TRPC4 PAM – TRPC4 (mouse) allosteric potentiation | actives 0.42% (n = 310,000) | B-score at 10 µM | Q9QUQ5 | HEK293 TRPC4beta/mu-opioid, DAMGO EC20, Fluo-4 Ca2+ flux; hits give high values;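 active = B-score of calcium response area above 5 SD of library B-scores, with initial fluorescence ratio within 5 SD of library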;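 also: B-score of integrated fluorescence ratio over time as area under calcium response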
# Target sequence (Q9QUQ5 whole entry, looked up): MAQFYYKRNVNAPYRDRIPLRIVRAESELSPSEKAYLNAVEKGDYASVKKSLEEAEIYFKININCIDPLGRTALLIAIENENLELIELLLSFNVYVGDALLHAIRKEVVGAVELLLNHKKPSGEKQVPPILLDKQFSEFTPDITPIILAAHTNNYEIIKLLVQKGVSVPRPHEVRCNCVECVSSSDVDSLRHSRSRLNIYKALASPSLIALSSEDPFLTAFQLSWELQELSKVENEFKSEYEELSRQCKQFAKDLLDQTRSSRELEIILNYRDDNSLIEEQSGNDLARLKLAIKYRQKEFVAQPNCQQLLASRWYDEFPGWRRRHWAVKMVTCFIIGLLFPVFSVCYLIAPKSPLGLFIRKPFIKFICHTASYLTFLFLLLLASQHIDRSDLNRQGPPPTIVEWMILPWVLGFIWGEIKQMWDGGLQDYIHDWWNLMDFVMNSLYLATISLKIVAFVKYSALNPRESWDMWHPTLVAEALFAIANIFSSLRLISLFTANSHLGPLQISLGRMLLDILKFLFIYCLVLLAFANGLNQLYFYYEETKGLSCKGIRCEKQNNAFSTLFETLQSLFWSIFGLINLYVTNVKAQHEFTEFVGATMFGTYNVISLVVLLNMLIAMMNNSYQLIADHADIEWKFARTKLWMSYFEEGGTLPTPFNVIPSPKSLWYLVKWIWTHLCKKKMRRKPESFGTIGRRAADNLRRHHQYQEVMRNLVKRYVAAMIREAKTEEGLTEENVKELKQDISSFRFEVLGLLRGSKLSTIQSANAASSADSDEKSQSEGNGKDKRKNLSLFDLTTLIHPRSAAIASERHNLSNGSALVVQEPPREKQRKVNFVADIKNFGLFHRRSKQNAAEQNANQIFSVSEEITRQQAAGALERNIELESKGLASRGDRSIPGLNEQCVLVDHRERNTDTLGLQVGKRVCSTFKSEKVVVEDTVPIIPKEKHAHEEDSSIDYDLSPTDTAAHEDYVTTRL
# TRPC4 act – activators of mouse TRPC4 channel | HEK293 TRPC4beta/mu-opioid, Fluo4 calcium fluorescence; hits give high values | B-score at 10 µM | actives 0.49% (n = 310,000) | AID 2237;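 active = B-score above 5 SD of library B-scores, and initial fluorescence ratio not above library mean plus 5 SD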;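 also: positive B-score marks a calcium rise read as TRPC4 activation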
#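 system = HEK293 cells stably co-expressing mouse TRPC4beta and mu-opioid receptor | schedule = Fluo4 dye loading 45 min at room temperature, 110 s recording | measure = B-scored integrated calcium fluorescence ratio | signal = Fluo4 calcium-sensitive dye fluorescence, kinetic, 1 Hz baseline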
# TRPC6 act – activators of mouse TRPC6 channel | actives 0.13% (n = 310,000) | B-score at 10 µM | HEK293-TRPC6 membrane potential dye fluorescence; hits give high values | Q61143 | AID 2550;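 active = B-score of the integrated fluorescence ratio above library mean plus 3 SD, and starting fluorescence ratio within library mean plus 5 SD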;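 also: higher score means more depolarization so channel activation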
# TRPC4 inh – TRPC4 (mouse) channel inhibition; Q9QUQ5; HEK293 TRPC4beta/mu-opioid, DAMGO-evoked Fluo4 calcium flux; hits give low values; B-score at 10 µM; actives 0.39% (n = 300,000);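 active = B-score over 3 SD under the library average, no early fluorescence shift, positive overall ratio signal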
#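 System: stable TRPC4beta/mu-opioid receptor HEK293 cells; Dosing: single-point compound dosing; Measured by: Fluo4 Ca2+ flux fluorescence; Read-out basis: per-well B score of integrated baseline-normalized Fluo4 ratio.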
# TRPC4 sel inh 2 – second check of whether TRPC6 inhibitors also affect mouse TRPC4; inhibition, % at 10 µM; shares compounds with TRPC6 inh; actives 42% (n = 920); HEK293 TRPC4/MOR, membrane potential dye fluorescence; channel activated by saturating DAMGO dose;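 active = compounds whose fluorescence signal differed from control wells by over 3 SD, either direction, in both duplicate plates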
# TRPC4 spec – selectivity of TRPC6 inhibitors: effect on mouse TRPC4; HEK293 TRPC4/mu-opioid, membrane potential fluorescence; shares compounds with TRPC6 inh; actives 61% (n = 920); activity change, negative = inhibition, % at 10 µM;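 active = rise or fall in signal beyond 3 SD of buffer-only wells in both replicate plates, either sign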;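 also: integrated kinetic ratio of fluorescence range over baseline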
# HEK293 MPD ctr 2-1 – parental HEK293 nonspecific activity of TRPC6 inhibitors, second screen; shares compounds with TRPC6 inh; parental HEK293 membrane potential dye fluorescence; maximal acetylcholine challenge after compound addition; signal change vs control, % at 10 µM; actives 31% (n = 920); AID 2779;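 active = membrane potential signal moving either way by over 3 SD of the maximum-effect control, in both duplicate plates, meaning non-specific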
# HEK293 MPD ctr-1 – counter-screen for TRPC6 inhibitors: effect in parental HEK293 cells. shares compounds with TRPC6 inh. parental HEK293 membrane potential dye fluorescence. membrane potential signal change, % at 10 µM. actives 60% (n = 920);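 active = membrane potential signal shifting up or down by more than 3 SD of buffer-only wells, on both duplicate plates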
# HEK293 MPD ctr-2 – parental HEK293 nonspecific activity of TRPC6 modulators; membrane potential signal change, % at 10 µM; actives 51% (n = 2,400); shares compounds with TRPC6 inh; membrane potential dye fluorescence;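 active = membrane potential signal moves up or down beyond 5 SD from buffer-only wells, on both duplicate plates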
# HEK293 MPD ctr 2-2 – second check of TRPC6 modulator effects in parental HEK293 cells; shares compounds with TRPC6 inh; membrane potential dye fluorescence; after compound, maximal acetylcholine stimulation; inhibition, % at 10 µM; actives 14% (n = 2,400);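 active = membrane potential signal drops by more than 5 SD from the mean control signal, in both duplicate plates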;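 also: plate controls were acetylcholine ECmax control wells for no effect and buffer only wells for full effect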
# TRPC4 ctr mod – selectivity of TRPC6 modulators against mouse TRPC4; shares compounds with TRPC6 inh; actives 69% (n = 2,400); percent change from control (negative = decrease, positive = increase), % at 10 µM; HEK293 TRPC4/mu-opioid, membrane potential fluorescence; AID 488927;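 active = membrane potential signal moved up or down beyond 5 SD of buffer control wells, in both duplicate plates, actives on both sides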;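 also: plate controls were assay buffer wells for no effect and DAMGO maximal-effect wells for full effect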
# TRPC4 ctr inh 2 – second check of whether TRPC6 modulators also affect mouse TRPC4 | shares compounds with TRPC6 inh | inhibition, % at 10 µM | actives 55% (n = 2,400) | AID 488928 | HEK293 TRPC4/mu-opioid, membrane potential dye fluorescence; stimulated with maximal-effect DAMGO;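 active = drop in membrane potential signal beyond 5 SD of the control wells in both duplicate plates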;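 also: TRPC4 counter screen for TRPC6 hits run under conditions tuned for TRPC6 not TRPC4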
# TRPC6 block conf – confirmation of mouse TRPC6 inhibitors. inhibition, % at 10 µM. HEK293-TRPC6, membrane potential dye, ACh-evoked depolarization. actives 43% (n = 3,300). shares compounds with TRPC6 inh;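 active = fluorescence ratio falls more than 5 SD below the full-stimulation control mean, in both duplicate runs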;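 also: integrated fluorescence ratio of peak minus minimum over baseline after agonist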
# TRPC6 act confirm – mouse TRPC6 activator confirmation; shares compounds with TRPC6 inh; HEK293-TRPC6 membrane potential dye fluorescence, FDSS; actives 11% (n = 2,800); AID 488961; activation, % at 10 µM;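 active = ratio signal rise beyond 5 SD above unstimulated control wells' mean, seen in both duplicate runs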;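 also: plate controls were buffer EC0 wells for no effect and acetylcholine ECmax response for full effect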
# Active calls of the source: *; i = inactive; . = not tested or not shown.
SMILES,TRPC6 inh,TRPC4 PAM,TRPC4 act,TRPC6 act,TRPC4 inh,HEK293 MPD ctr-2,HEK293 MPD ctr 2-2,TRPC4 ctr mod,TRPC4 ctr inh 2,TRPC6 block conf,TRPC6 act confirm,others
C=CCNC(=S)NNC(=O)Cn1c(-c2ccccc2)cc(=O)n2ncnc12,i,i,i,i,i,.,.,.,.,.,.,
CC(=O)N1C(C(=O)O)CSC1c1ccc(C)cc1 (stereo not given),i,i,i,i,i,.,.,.,.,.,.,
S=C(NCCCN1CCOCC1)Nc1ccc(Cl)cc1Cl,-5.3*,i,i,i,i,i,i,i,i,i,i,
Fc1ccc(NC(=S)NNc2ncc(C(F)(F)F)cc2Cl)c(F)c1,-6.5*,i,i,i,i,120%*,i,20%*,i,50%*,.,
Cn1c(=O)n(Cc2ccco2)c(=N)c2c3c(sc21)CCC3,-7.1*,i,i,i,i,-184%*,i,-32%*,46%*,36%*,i,
CCCCCOc1ccc(Br)cc1CSC(=N)N,-6.4*,i,i,i,i,135%*,i,24%*,76%*,i,.,
CN(C)CCCN(C(=O)CCc1ccccc1)c1nc2c(F)cccc2s1,i,i,i,i,i,.,.,.,.,.,.,
CC[N+](C)(CC)CCC/C(=N/O)C(O)(c1ccccc1)c1ccccc1,-8.5*,i,i,i,i,.,.,.,.,71%*,i,TRPC4 sel inh 2=i;TRPC4 spec=i;HEK293 MPD ctr 2-1=3.5%*;HEK293 MPD ctr-1=i
COc1cccc(C2NC(=O)NC(O)(C(F)(F)F)C2C(=O)c2cccnc2)c1OC (stereo not given),i,i,i,i,i,.,.,.,.,.,.,
O=C(C1=C(O)C(=O)N(c2ccccc2)C1c1ccc([N+](=O)[O-])cc1)c1cccs1 (stereo not given),i,i,i,i,i,.,.,.,.,.,.,
Cc1cc(N)c2cc(NC(=O)/C=C/c3ccccc3Cl)ccc2n1,-5.5*,i,i,i,i,i,i,i,i,i,i,
CCOC(=O)c1ccc(NC(=O)NCCc2cnc[nH]2)cc1,-6.8*,i,175*,i,i,.,.,.,.,i,i,TRPC4 sel inh 2=69%*;TRPC4 spec=64%*;HEK293 MPD ctr 2-1=i;HEK293 MPD ctr-1=i
Cc1ccc(-n2cc(CNCCN3CCOC3=O)c(-c3cccc(C)c3)n2)cc1,-5.8*,i,i,i,i,i,i,10%*,58%*,i,i,
Cc1cccn2cc(-c3c[nH]c4ccccc34)nc12,-6.7*,i,i,i,-6*,-113%*,i,-28%*,70%*,68%*,i,
CCn1c(-c2cc(-c3ccc(C)c(C)c3)nc3ccccc23)n[nH]c1=S,i,i,i,i,i,.,.,.,.,.,.,
C=CCNc1nc(NCc2ccccc2)c(C#N)c2c1CN(C)CC2,-6.5*,i,i,i,i,-75%*,i,-21%*,46%*,i,i,
N=c1c(C(=O)NCC2CCCO2)cc2c(=O)n3ccccc3nc2n1Cc1ccccc1Cl (stereo not given),-6.7*,78*,i,i,i,.,.,.,.,i,i,TRPC4 sel inh 2=48%*;TRPC4 spec=i;HEK293 MPD ctr 2-1=i;HEK293 MPD ctr-1=-456%*
O=C(Cn1cnc([N+](=O)[O-])n1)NCCO,i,i,i,i,i,.,.,.,.,.,.,
O=C(CCOc1ccccc1)NCC(c1ccco1)N1CCCCC1 (stereo not given),-5.6*,i,i,i,i,i,i,12%*,i,i,.,
Cc1ccc(S(=O)(=O)n2c(N)nc3ccccc32)cc1,-8.4*,i,i,i,i,.,.,.,.,64%*,i,TRPC4 sel inh 2=i;TRPC4 spec=i;HEK293 MPD ctr 2-1=38%*;HEK293 MPD ctr-1=i
COc1ccc(C(=O)c2c3ccc(C(F)(F)F)cc3[n+]([O-])n2CCCN)cc1,-5.7*,i,i,i,i,i,i,-9.5%*,47%*,48%*,i,
CCCc1ncc(C(O)(c2ccccc2)c2ccccc2)n1C,-8.8*,i,i,i,i,.,.,.,.,58%*,.,TRPC4 sel inh 2=i;TRPC4 spec=22%*;HEK293 MPD ctr 2-1=i;HEK293 MPD ctr-1=15%*
CC1CCC(C(=O)NC(C(=O)NCCCN2CCOCC2)C(C)C)CC1 (stereo not given),i,i,i,i,i,.,.,.,.,.,.,
c1ccc2nc3ccccc3nc2c1,i,i,i,i,i,.,.,.,.,.,.,
CC1CCC(C(=O)NC(C(=O)Nc2ccccn2)C(C)C)CC1 (stereo not given),i,i,i,i,i,.,.,.,.,.,.,
COc1ccc(CNC(=O)COC(=O)c2cnccn2)cc1,i,i,i,i,i,.,.,.,.,.,.,
COc1cc(/C=C2\S/C(=N/S(=O)(=O)c3ccc(C)cc3)NC2=O)c([N+](=O)[O-])cc1OC,i,i,i,i,i,.,.,.,.,.,.,
Cc1nnsc1C(=O)N/N=C/c1ccccc1,i,i,i,i,i,.,.,.,.,.,.,
